Experimental data: ChEMBL document CHEMBL5058577, “EUbOPEN Chemogenomics Library 2 (Multiplex)” (2022)

Tested on: Fibroblast
Assay: Multiplex assay against human fibroblast
Assay type: toxicity, cell-based
Outline: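 Values for tubulin, mitochondrial-mass and membrane-permeability phenotypes are per cents of cells with healthy nuclei. These cells were identified by CellPathfinder machine-learning gating of live cells that had been stained at seeding with Hoechst33342, BioTracker Green Microtubule Cytoskeleton Dye, MitoTracker Red and Annexin V Alexa Fluor 680 and imaged on a CQ1 microscope at 37°C and 5% CO2 after compound addition. The gating first set Hoechst high-intensity objects apart from normal cells, then split normal cells into healthy, pyknosed or fragmented nuclei, and pyknosed cells into mitotic or apoptotic.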

[1] = 12 h, 1 µM, compound concentration 1 uM, replicate 1
[2] = 12 h, 1 µM, compound concentration 1 uM, replicate 2
[3] = 12 h, 10 µM, compound concentration 10 uM, replicate 1
[4] = 12 h, 10 µM, compound concentration 10 uM, replicate 2
[5] = 24 h, 1 µM, compound concentration 1 uM, replicate 1
[6] = 24 h, 1 µM, compound concentration 1 uM, replicate 2
[7] = 24 h, 10 µM, compound concentration 10 uM, replicate 1
[8] = 24 h, 10 µM, compound concentration 10 uM, replicate 2
[9] = 48 h, 1 µM, compound concentration 1 uM, replicate 1
[10] = 48 h, 1 µM, compound concentration 1 uM, replicate 2
[11] = 48 h, 10 µM, compound concentration 10 uM, replicate 1
[12] = 48 h, 10 µM, compound concentration 10 uM, replicate 2

Compound: O=C1COc2nccc(-c3ccccc3F)c2CN1Cc1cc(C(F)(F)F)cc(C(F)(F)F)c1
- Population Apoptotic (%) [1]: 38%
- Population Fragmented Nuclei (%) [1]: 12%
- Population Healthy Nuclei (%) [1]: 74%
- Population Hoechst High Intensity Objects (%) [1]: 2%
- Population Membrane Permeable-Phenotype (%) [1]: 1%
- Population Mitochondria Different-Phenotype (%) [1]: 7%
- Population Mitotic Cells (%) [1]: 61%
- Population Normal (%) [1]: 97%
- Population Pyknosed Nuclei (%) [1]: 13%
- Population Tubulin-Different-Phenotype (%) [1]: 27%
- Total Cell Count [1]: 195
- Population Apoptotic (%) [2]: 29%
- Population Fragmented Nuclei (%) [2]: 17%
- Population Healthy Nuclei (%) [2]: 62%
- Population Hoechst High Intensity Objects (%) [2]: 0%
- Population Mitochondria Different-Phenotype (%) [2]: 5%
- Population Mitotic Cells (%) [2]: 70%
- Population Normal (%) [2]: 99%
- Population Pyknosed Nuclei (%) [2]: 20%
- Population Tubulin-Different-Phenotype (%) [2]: 32%
- Total Cell Count [2]: 135
- Population Apoptotic (%) [3]: 54%
- Population Fragmented Nuclei (%) [3]: 15%
- Population Healthy Nuclei (%) [3]: 69%
- Population Hoechst High Intensity Objects (%) [3]: 5%
- Population Membrane Permeable-Phenotype (%) [3]: 0%
- Population Mitochondria Different-Phenotype (%) [3]: 10%
- Population Mitotic Cells (%) [3]: 45%
- Population Normal (%) [3]: 94%
- Population Pyknosed Nuclei (%) [3]: 14%
- Population Tubulin-Different-Phenotype (%) [3]: 66%
- Total Cell Count [3]: 161
- Population Apoptotic (%) [4]: 37%
- Population Fragmented Nuclei (%) [4]: 24%
- Population Healthy Nuclei (%) [4]: 51%
- Population Hoechst High Intensity Objects (%) [4]: 8%
- Population Membrane Permeable-Phenotype (%) [4]: 4%
- Population Mitochondria Different-Phenotype (%) [4]: 12%
- Population Mitotic Cells (%) [4]: 62%
- Population Normal (%) [4]: 91%
- Population Pyknosed Nuclei (%) [4]: 23%
- Population Tubulin-Different-Phenotype (%) [4]: 50%
- Total Cell Count [4]: 132
- Population Apoptotic (%) [5]: 53%
- Population Fragmented Nuclei (%) [5]: 11%
- Population Healthy Nuclei (%) [5]: 74%
- Population Hoechst High Intensity Objects (%) [5]: 3%
- Population Membrane Permeable-Phenotype (%) [5]: 0%
- Population Mitochondria Different-Phenotype (%) [5]: 6%
- Population Mitotic Cells (%) [5]: 46%
- Population Normal (%) [5]: 96%
- Population Pyknosed Nuclei (%) [5]: 14%
- Population Tubulin-Different-Phenotype (%) [5]: 23%
- Total Cell Count [5]: 203
- Population Apoptotic (%) [6]: 34%
- Population Fragmented Nuclei (%) [6]: 20%
- Population Healthy Nuclei (%) [6]: 58%
- Population Hoechst High Intensity Objects (%) [6]: 2%
- Population Membrane Permeable-Phenotype (%) [6]: 2%
- Population Mitochondria Different-Phenotype (%) [6]: 3%
- Population Mitotic Cells (%) [6]: 65%
- Population Normal (%) [6]: 97%
- Population Pyknosed Nuclei (%) [6]: 20%
- Population Tubulin-Different-Phenotype (%) [6]: 39%
- Total Cell Count [6]: 142
- Population Apoptotic (%) [7]: 66%
- Population Fragmented Nuclei (%) [7]: 18%
- Population Healthy Nuclei (%) [7]: 71%
- Population Hoechst High Intensity Objects (%) [7]: 3%
- Population Membrane Permeable-Phenotype (%) [7]: 0%
- Population Mitochondria Different-Phenotype (%) [7]: 11%
- Population Mitotic Cells (%) [7]: 33%
- Population Normal (%) [7]: 96%
- Population Pyknosed Nuclei (%) [7]: 9%
- Population Tubulin-Different-Phenotype (%) [7]: 57%
- Total Cell Count [7]: 162
- Population Apoptotic (%) [8]: 55%
- Population Fragmented Nuclei (%) [8]: 26%
- Population Healthy Nuclei (%) [8]: 56%
- Population Hoechst High Intensity Objects (%) [8]: 6%
- Population Membrane Permeable-Phenotype (%) [8]: 7%
- Population Mitochondria Different-Phenotype (%) [8]: 5%
- Population Mitotic Cells (%) [8]: 45%
- Population Normal (%) [8]: 93%
- Population Pyknosed Nuclei (%) [8]: 16%
- Population Tubulin-Different-Phenotype (%) [8]: 61%
- Total Cell Count [8]: 129
- Population Apoptotic (%) [9]: 75%
- Population Fragmented Nuclei (%) [9]: 16%
- Population Healthy Nuclei (%) [9]: 75%
- Population Hoechst High Intensity Objects (%) [9]: 5%
- Population Membrane Permeable-Phenotype (%) [9]: 0%
- Population Mitochondria Different-Phenotype (%) [9]: 4%
- Population Mitotic Cells (%) [9]: 25%
- Population Normal (%) [9]: 94%
- Population Pyknosed Nuclei (%) [9]: 8%
- Population Tubulin-Different-Phenotype (%) [9]: 28%
- Total Cell Count [9]: 210
- Population Apoptotic (%) [10]: 31%
- Population Fragmented Nuclei (%) [10]: 29%
- Population Healthy Nuclei (%) [10]: 55%
- Population Hoechst High Intensity Objects (%) [10]: 6%
- Population Membrane Permeable-Phenotype (%) [10]: 1%
- Population Mitochondria Different-Phenotype (%) [10]: 1%
- Population Mitotic Cells (%) [10]: 68%
- Population Normal (%) [10]: 93%
- Population Pyknosed Nuclei (%) [10]: 14%
- Population Tubulin-Different-Phenotype (%) [10]: 25%
- Total Cell Count [10]: 143
- Population Apoptotic (%) [11]: 72%
- Population Fragmented Nuclei (%) [11]: 20%
- Population Healthy Nuclei (%) [11]: 72%
- Population Hoechst High Intensity Objects (%) [11]: 2%
- Population Membrane Permeable-Phenotype (%) [11]: 0%
- Population Mitochondria Different-Phenotype (%) [11]: 14%
- Population Mitotic Cells (%) [11]: 27%
- Population Normal (%) [11]: 97%
- Population Pyknosed Nuclei (%) [11]: 6%
- Population Tubulin-Different-Phenotype (%) [11]: 62%
- Total Cell Count [11]: 172
- Population Apoptotic (%) [12]: 60%
- Population Fragmented Nuclei (%) [12]: 39%
- Population Healthy Nuclei (%) [12]: 49%
- Population Hoechst High Intensity Objects (%) [12]: 5%
- Population Membrane Permeable-Phenotype (%) [12]: 1%
- Population Mitochondria Different-Phenotype (%) [12]: 8%
- Population Mitotic Cells (%) [12]: 40%
- Population Normal (%) [12]: 94%
- Population Pyknosed Nuclei (%) [12]: 11%
- Population Tubulin-Different-Phenotype (%) [12]: 47%
- Total Cell Count [12]: 144
